Reference: ChEMBL document CHEMBL5620402, “Development of submicromolar 17β-HSD10 inhibitors and their in vitro and in vivo evaluation” (Eur J Med Chem, 2023)

How the values were obtained:
[1] = molecular target: T1, 3-hydroxyacyl-CoA dehydrogenase type-2 (Homo sapiens, UniProt Q99714); assay: Inhibition of human recombinant 17beta-HSD10 expressed in bacterial expression system assessed as decrease in NADH using acetoacetyl-CoA as substrate
T1 sequence (Q99714 whole entry): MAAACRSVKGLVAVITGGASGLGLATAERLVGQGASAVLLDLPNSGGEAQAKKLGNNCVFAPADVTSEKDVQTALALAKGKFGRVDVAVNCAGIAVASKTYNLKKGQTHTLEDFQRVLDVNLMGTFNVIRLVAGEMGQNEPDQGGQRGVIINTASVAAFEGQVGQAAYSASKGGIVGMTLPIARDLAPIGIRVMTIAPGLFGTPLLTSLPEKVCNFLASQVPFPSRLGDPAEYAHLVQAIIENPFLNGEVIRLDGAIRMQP
Method in brief: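 Recombinant 17β-HSD10 from E. coli BL21(DE3), 0.15 μg, was mixed with 320 μmol/L NADH in 10 mM Tris-HCl pH 7.4 buffer (150 mM NaCl, 1 mM DTT, 0.001% Tween 20, 0.01% BSA). It was preincubated 5 min at 37 °C with inhibitor, then 320 μmol/L acetoacetyl-CoA was added. A340 was followed for 5 min. IC50 came from non-linear regression of ≥3 independent runs in triplicate; Ki was calculated from IC50 per Cer et al.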

[2] = molecular target: T2, 3-hydroxyacyl-CoA dehydrogenase type-2 (Homo sapiens) (UniProt Q99714); assay: Inhibition of recombinant 17beta-HSD10 (unknown origin) expressed in Escherichia coli BL21 (DE3) assessed as residual activity at 10 uM using acetoacetyl-CoA as substrate by SAAC method relative to control
T2 sequence (whole entry): T1 sequence (Q99714 whole entry)
Method in brief: (§1)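 Recombinant 17β-HSD10 from E. coli BL21(DE3), 0.15 μg, was mixed with 320 μmol/L NADH in Tris-HCl pH 7.4 assay buffer. It was preincubated 5 min at 37 °C with 1 or 10 μM inhibitor or vehicle, then 320 μmol/L acetoacetyl-CoA was added. A340 was followed for 5 min. Residual activity is % of control, triplicate mean ± SD, with t-test versus control.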

[3] = PBS buffer - Octanol distribution coefficient, logD of the compound at pH 7.4 by UHPLC-DAD-MS analysis; format: physicochemical
Method in brief: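 Compound (0.25 mg) was put into 500 μL of a 1:1 water–octanol (logP) or PBS pH 7.4–octanol (logD) mixture. Samples were shaken 30 min and centrifuged 10 min at 10,000 rcf. Each phase was quantified by UHPLC-DAD-MS against calibration lines.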

[4] = Aqueous solubility, logS of the compound at pH 7.4 phosphate buffer by nephelometry assay; format: physicochemical
Method in brief: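 Nephelometry of compound suspensions in phosphate buffer pH 7.4. Stock was 160 μg/mL, sonicated and auto-diluted over 0–160 μg/mL, with higher stocks (640 μg/mL, 2.54 mg/mL) used if needed. Wells were shaken 30 s and laser-scanned. Solubility was derived by segmental linear regression.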

[5] = Dissociation constant, pKa of compound using buffers of given pH (range from 3.0 to 11.5) by UV-VIS spectrophotometry; format: physicochemical
Method in brief: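 Compound (10 μL of 1 mg/mL) was put into 490 μL of buffers spanning pH 3.0–11.5 in 0.5-unit steps. UV spectra were scanned at 200–400 nm and 20 °C. pKa was fitted from the sigmoidal absorbance of the dissociated form versus pH.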

[6] = Partition coefficient between Water and Octanol, logP of the compound by UHPLC-DAD-MS analysis; details: pH 7.4
[7] = molecular target: T2, 3-hydroxyacyl-CoA dehydrogenase type-2 (Homo sapiens); assay: Inhibition of recombinant 17beta-HSD10 (unknown origin) expressed in Escherichia coli BL21 (DE3) assessed as residual activity at 1 uM using acetoacetyl-CoA as substrate by SAAC method relative to control; method in brief: as §1

| SMILES | IC50 [1] [µM] | Activity [2] [%] | logD [3] | logS0 [4] | pKa [5] | logP [6] | Activity [7] [%] |
| --- | --- | --- | --- | --- | --- | --- | --- |
| CS(=O)(=O)c1ccc2nc(NC(=O)Nc3ccc(O)c(Cl)c3)sc2c1 | 0.9 | – | – | – | – | – | – |
| COc1ccc2nc(/N=C/c3ccc(O)c(Cl)c3)sc2c1 | – | 76.6 | 3.95 | -4.73 | 11.6 | 3.79 | – |
| CCOC(=O)c1ccc2nc(NC(=O)Nc3ccc(O)c(Cl)c3)sc2c1 | – | 58.6 | 4.64 | -4.81 | 9.26 | 4.58 | – |
| CN(C)c1ccc2nc(NC(=O)Nc3ccc(O)c(Cl)c3)sc2c1 | – | 27 | 4.08 | -4.08 | 4.61 | 4.09 | 62.7 |
| COc1ccc2nc(NCc3ccc(O)c(Cl)c3)sc2c1 | – | 33.2 | 4.17 | -4.73 | 8.4 | 4.19 | 74.4 |
| CN(C)C(=O)c1ccc2nc(NC(=O)Nc3ccc(O)c(Cl)c3)sc2c1 | – | 31 | 2.95 | -4.81 | 9.51 | 2.94 | 70 |
| COc1ccc2nc(NC(=O)Nc3ccc(O)c(Br)c3)sc2c1 | 1.3 | – | – | – | – | – | – |
| COc1ccc2nc(NC(=O)Nc3ccc(O)c([N+](=O)[O-])c3)sc2c1 | – | 79.4 | 3.44 | -4.78 | 10.4 | 3.47 | – |

The remaining lines, values ahead:

| IC50 [1] [µM] | Activity [2] [%] | logD [3] | logS0 [4] | pKa [5] | logP [6] | Activity [7] [%] | SMILES |
| --- | --- | --- | --- | --- | --- | --- | --- |
| – | 67.6 | 3.19 | -3.38 | 8.74 | 3.14 | – | Oc1ccc(CNCc2nc3ccccc3o2)cc1Cl |
| – | 72.1 | 3.88 | -4.69 | 9.07 | 3.77 | – | Oc1ccc(NCc2nc3ccccc3s2)cc1Cl |
| – | 54.1 | 4.04 | -3.99 | 8.79 | 4.03 | – | Oc1ccc(CNCc2nc3ccccc3s2)cc1Cl |
| – | 68.7 | 2.73 | -4.68 | 9.14 | 2.94 | – | Oc1ccc(/N=C/c2nc3ccccc3s2)cc1Cl |
| – | 73.8 | 2.73 | -3.39 | 7.6 | 2.84 | – | Oc1ccc(CNCc2cc3ccccc3[nH]2)cc1Cl |
